Experimental data from ChEMBL document CHEMBL1140906, “Examination of the biological role of the alpha(2-->6)-linked sialic acid in gangliosides binding to the myelin-associated glycoprotein (MAG)” (J Med Chem, 2009).

Molecular target: T1, Myelin-associated glycoprotein (Homo sapiens, UniProt P20916)
T1 sequence (P20916 whole entry): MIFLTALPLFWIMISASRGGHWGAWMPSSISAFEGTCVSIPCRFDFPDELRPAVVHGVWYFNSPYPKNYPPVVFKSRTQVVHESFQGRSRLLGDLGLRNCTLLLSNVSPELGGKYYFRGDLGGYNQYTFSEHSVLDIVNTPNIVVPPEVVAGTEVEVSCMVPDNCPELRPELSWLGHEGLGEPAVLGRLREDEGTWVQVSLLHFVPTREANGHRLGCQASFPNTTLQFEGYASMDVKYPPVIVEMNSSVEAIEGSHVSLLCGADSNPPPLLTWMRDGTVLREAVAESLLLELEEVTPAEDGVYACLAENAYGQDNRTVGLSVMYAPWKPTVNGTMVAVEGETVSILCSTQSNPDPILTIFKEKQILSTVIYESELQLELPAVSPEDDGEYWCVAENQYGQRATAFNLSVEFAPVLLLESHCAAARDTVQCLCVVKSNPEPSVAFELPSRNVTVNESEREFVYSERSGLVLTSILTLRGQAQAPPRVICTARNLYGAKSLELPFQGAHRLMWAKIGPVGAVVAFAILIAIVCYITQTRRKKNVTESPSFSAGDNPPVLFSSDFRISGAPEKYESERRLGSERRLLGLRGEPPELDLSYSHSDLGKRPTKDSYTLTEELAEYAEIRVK
Assay: Binding affinity to human IgG Fc-domain tagged MAG N-terminal domain expressed in CHO cells by surface plasmon resonance
How it was run: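 Fc-MAGd1-3 (three N-terminal MAG domains fused to human IgG Fc, CHO-expressed, protein A-purified) captured on an immobilized anti-human IgG Fc antibody on CM5 chip; reference surface prepared in parallel.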

**Q.** For `CC(=O)N[C@H]1[C@H]([C@@H](O)[C@H](O)CNC(=O)c2ccc(Cl)cc2)O[C@@](O[C@H]2[C@@H](O)[C@@H](CO)O[C@@H](O[C@@H]3CCO[C@H](COCc4ccc(-c5ccccc5)cc4)[C@@H]3O)[C@@H]2O)(C(=O)O)C[C@@H]1O`, which Kd is on record?
**A.** The Kd was 2.83 µM.

**Q.** How did the Kd turn out when `CC(=O)N[C@H]1[C@H]([C@@H](O)[C@H](O)CNC(=O)c2ccccc2)O[C@@](O[C@H]2[C@@H](O)[C@@H](CO)O[C@@H](O[C@H]3[C@@H](O)[C@@H](CO)O[C@@H](OCC[Si](C)(C)C)[C@@H]3O)[C@@H]2O)(C(=O)O)C[C@@H]1O` was run?
**A.** The Kd was 32.6 µM.

**Q.** For `CC(=O)N[C@H]1[C@H]([C@@H](O)[C@H](O)CNC(=O)c2ccccc2)O[C@@](O[C@H]2[C@@H](O)[C@@H](CO)O[C@@H](O[C@@H]3CCO[C@H](COCc4ccc(-c5ccccc5)cc4)[C@@H]3O)[C@@H]2O)(C(=O)O)C[C@@H]1O`, which Kd is on record?
**A.** The Kd was 5 µM.

Molecular target: T2, Myelin-associated glycoprotein (Homo sapiens) (UniProt P20916)
T2 sequence (whole entry): T1 sequence (P20916 whole entry)
Assay: Inhibition of human IgG Fc-domain tagged MAG N-terminal domain expressed in CHO cells assessed as relative inhibition potency by hapten inhibition assay relative to (2R,4S,5R,6R)-5-acetamido-2-(((2R,3R,4R,5R,6R)-5-acetamido-4-((2R,3R,4S,5S,6R)-4-((2S,4S,5R)-5-acetamido-2-carboxy-4-hydroxy-6-((1S,2S)-1,2,3-trihydroxypropyl)tetrahydro-2H-pyran-2-yloxy)-3,5-dihydroxy-6-(hydroxymethyl)tetrahydro-2H-pyran-2-yloxy)-3-hydroxy-6-(2-(trimethylsilyl)ethoxy)tetrahydro-2H-pyran-2-yl)methoxy)-4-hydroxy-6-((1S,2R)-1,2,3-trihydroxypropyl)tetrahydro-2H-pyran-2-carboxylic acid
Type: cell-based
How it was run: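 Hapten inhibition: oligosaccharide added to wells with immobilized Neu5Ac, then Fc-MAGd1-3 precomplexed with alkaline phosphatase-labelled anti-Fc antibody; overnight at 4 °C, washed, bound MAG read by initial rate of fluorescein release from fluorescein diphosphate. IC50 from at least eight concentrations, at least three independent titrations; rIP calculated against the reference compound included in each test.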

**Q.** With `CC(=O)N[C@H]1[C@H](OCC[Si](C)(C)C)O[C@H](CO[C@@H](Cc2ccccc2)C(=O)O)[C@H](O)[C@@H]1O[C@@H]1O[C@H](CO)[C@H](O)[C@H](O[C@]2(C(=O)O)C[C@H](O)[C@@H](NC(C)=O)[C@H]([C@@H](O)[C@H](O)CO)O2)[C@H]1O` as the molecule, how does the Ratio IC50 read?
**A.** Its Ratio IC50 is 0.4.

**Q.** For `CC(=O)N[C@H]1[C@H](OCC[Si](C)(C)C)O[C@H](CO[C@@H](C)C(=O)O)[C@H](O)[C@@H]1O[C@@H]1O[C@H](CO)[C@H](O)[C@H](O[C@]2(C(=O)O)C[C@H](O)[C@@H](NC(C)=O)[C@H]([C@@H](O)[C@H](O)CO)O2)[C@H]1O`, which Ratio IC50 is on record?
**A.** The Ratio IC50 was 0.31.

**Q.** With `CC(=O)N[C@H]1[C@H]([C@@H](O)[C@H](O)CNC(=O)c2ccc(Cl)cc2)O[C@@](O[C@H]2[C@@H](O)[C@@H](CO)O[C@@H](O[C@@H]3CCO[C@H](COCc4ccc(-c5ccccc5)cc4)[C@@H]3O)[C@@H]2O)(C(=O)O)C[C@@H]1O` as the molecule, how does the Ratio IC50 read?
**A.** The Ratio IC50 was 377.

**Q.** Which Ratio IC50 does the source give for `CC(=O)N[C@H]1[C@H]([C@@H](O)[C@H](O)CO)O[C@@](O[C@H]2[C@@H](O)[C@@H](CO)O[C@@H](O[C@@H]3CCO[C@H](CO)[C@@H]3O)[C@@H]2O)(C(=O)O)C[C@@H]1O` here?
**A.** The Ratio IC50 was 0.76.

**Q.** With `CC(=O)N[C@H]1[C@H]([C@@H](O)[C@H](O)CNC(=O)c2ccccc2)O[C@@](O[C@H]2[C@@H](O)[C@@H](CO)O[C@@H](O[C@H]3[C@@H](O)[C@@H](CO)O[C@@H](OCC[Si](C)(C)C)[C@@H]3O)[C@@H]2O)(C(=O)O)C[C@@H]1O` as the molecule, how does the Ratio IC50 read?
**A.** Its Ratio IC50 is 61.5.

**Q.** `CC(=O)N[C@H]1[C@H]([C@@H](O)[C@H](O)CO)O[C@@](O[C@H]2[C@@H](O)[C@@H](CO)O[C@@H](O[C@@H]3CCO[C@H](CO[C@H](C)C(=O)O)[C@@H]3O)[C@@H]2O)(C(=O)O)C[C@@H]1O` was tested. Which Ratio IC50 did it give?
**A.** Its Ratio IC50 is 0.98.

**Q.** How did the Ratio IC50 turn out when `CC(=O)N[C@H]1[C@H]([C@@H](O)[C@H](O)CO)O[C@@](O[C@H]2[C@@H](O)[C@@H](CO)O[C@@H](O[C@H]3[C@@H](O)[C@@H](CO)O[C@@H](OCC[Si](C)(C)C)[C@@H]3O)[C@@H]2O)(C(=O)O)C[C@@H]1O` was run?
**A.** Its Ratio IC50 is 0.3.

**Q.** Which Ratio IC50 does the source give for `CC(=O)N[C@H]1[C@H](OCC[Si](C)(C)C)O[C@H](CO)[C@H](O)[C@@H]1O[C@@H]1O[C@H](CO)[C@H](O)[C@H](O[C@]2(C(=O)O)C[C@H](O)[C@@H](NC(C)=O)[C@H]([C@@H](O)[C@H](O)CO)O2)[C@H]1O` here?
**A.** The Ratio IC50 was 0.26.

**Q.** `CC(=O)N[C@H]1[C@H]([C@@H](O)[C@H](O)CNC(=O)c2ccccc2)O[C@@](O[C@H]2[C@@H](O)[C@@H](CO)O[C@@H](O[C@@H]3CCO[C@H](COCc4ccc(-c5ccccc5)cc4)[C@@H]3O)[C@@H]2O)(C(=O)O)C[C@@H]1O` was tested. Which Ratio IC50 did it give?
**A.** Its Ratio IC50 is 314.

**Q.** For `CC(=O)N[C@H]1[C@H]([C@@H](O)[C@H](O)CO)O[C@@](O[C@H]2[C@@H](O)[C@@H](CO)O[C@@H](O[C@@H]3CCO[C@H](COCc4ccccc4)[C@@H]3O)[C@@H]2O)(C(=O)O)C[C@@H]1O`, which Ratio IC50 is on record?
**A.** Its Ratio IC50 is 0.59.

**Q.** With `CC(=O)N[C@H]1[C@H]([C@@H](O)[C@H](O)CO)O[C@@](O[C@H]2[C@@H](O)[C@@H](CO)O[C@@H](O[C@@H]3CCO[C@H](CO[C@@H](C)C(=O)O)[C@@H]3O)[C@@H]2O)(C(=O)O)C[C@@H]1O` as the molecule, how does the Ratio IC50 read?
**A.** Its Ratio IC50 is 1.24.

**Q.** `CC(=O)N[C@H]1[C@H]([C@@H](O)[C@H](O)CO)O[C@@](O[C@H]2[C@@H](O)[C@@H](CO)O[C@@H](O[C@@H]3CCO[C@H](COCc4ccc(-c5ccccc5)cc4)[C@@H]3O)[C@@H]2O)(C(=O)O)C[C@@H]1O` was tested. Which Ratio IC50 did it give?
**A.** The Ratio IC50 was 1.25.

**Q.** `CC(=O)N[C@H]1[C@H]([C@@H](O)[C@H](O)CO)O[C@@](O[C@H]2[C@@H](O)[C@@H](CO)O[C@@H](O[C@@H]3CCO[C@H](CO[C@@H](Cc4ccccc4)C(=O)O)[C@@H]3O)[C@@H]2O)(C(=O)O)C[C@@H]1O` was tested. Which Ratio IC50 did it give?
**A.** The Ratio IC50 was 0.4.

**Q.** With `CC(=O)N[C@H]1[C@H]([C@@H](O)[C@H](O)CO)O[C@@](OC[C@H]2O[C@@H](OCC[Si](C)(C)C)[C@H](O)[C@@H](O[C@@H]3O[C@H](CO)[C@H](O)[C@H](O[C@]4(C(=O)O)C[C@H](O)[C@@H](NC(C)=O)[C@H]([C@@H](O)[C@H](O)CO)O4)[C@H]3O)[C@H]2O)(C(=O)O)C[C@@H]1O` as the molecule, how does the Ratio IC50 read?
**A.** Its Ratio IC50 is 0.3.

**Q.** With `CC(=O)N[C@H]1[C@H](OCC[Si](C)(C)C)O[C@H](CO[C@H](C)C(=O)O)[C@H](O)[C@@H]1O[C@@H]1O[C@H](CO)[C@H](O)[C@H](O[C@]2(C(=O)O)C[C@H](O)[C@@H](NC(C)=O)[C@H]([C@@H](O)[C@H](O)CO)O2)[C@H]1O` as the molecule, how does the Ratio IC50 read?
**A.** The Ratio IC50 was 0.17.
